Data set [1] has as its target T1, Histamine H2 receptor (Homo sapiens, UniProt P25021). Put plainly: Displacement of [3H]UR-DE257 from Gsalphas-coupled human H2R expressed in baculovirus infected Sf9 cells incubated for 60 mins by scintillation counting method. A general note: Loss of bound radioactivity is the signal in a displacement assay; it reports binding, not function.
The target in data set [2] is T1, Histamine H2 receptor. Put plainly: Binding affinity to human H2R expressed in human HEK293T cells incubated for 90 mins by flowcytometry. Format: cell-based, HEK-293T. The procedure, abridged: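 Flow cytometric saturation binding of fluorescent ligands on suspended HEK293T-hH2R-qs5 cells, 90 min incubation; pKd reported as mean ± SEM from three independent experiments, each in duplicate.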

For data set [3], the target named is T1, Histamine H2 receptor. Put plainly: Agonist activity at human H2R expressed in human HEK293T cells assessed as effect on beta-arrestin2 recruitment incubated for 60 mins by brightglo-reagent based assay. It counts as cell-based. The conditions noted are these: HEK-293T. Background: Recruitment of arrestin is a read-out of receptor activation apart from second messengers.

For data set [4], the system named is HEK-293T. Put plainly: Cytotoxicity against human HEK293T cells assessed as reduction in cell viability at 500 nM incubated for 90 mins by flow cytometry analysis. The conditions noted are these: 1.5 h, 0.5 µM. Format: cell-based.
Data set [5] has as its target T1, Histamine H2 receptor. The conditions noted are these: Sf9.
Data set [6] addresses T1, Histamine H2 receptor. Put plainly: Binding affinity to H2R (unknown origin).
Data set [7] concerns the target T1, Histamine H2 receptor. Put plainly: Binding affinity to human H2R expressed in human HEK293T cells incubated for 60 mins by automated cell imaging analysis. It counts as cell-based, HEK-293T.
Data set [8] has as its system HEK-293T. Put plainly: Cytotoxicity against human HEK293T cells assessed as reduction in cell viability at 3500 nM incubated for 90 mins by flow cytometry analysis. It counts as cell-based. The conditions noted are these: 1.5 h, 3.5 µM. In general terms: Flow cytometry measures light scatter and fluorescence of single cells or particles in a stream.
Data set [9] deals with HEK-293T. Put plainly: Cytotoxicity against human HEK293T cells assessed as reduction in cell viability at 500 nM incubated for 60 mins by H33342 staining based imaging analysis. As to conditions: 1 h, 0.5 µM.
Data set [10] concerns the target Histamine H2 receptor (Rattus norvegicus, UniProt P25102). Put plainly: Displacement of [125I]-aminopotentidine from rat H2R expressed in human COS7 cells incubated for 90 mins gamma counting method. It counts as cell-based, COS-7.
The target of data set [11] is T1, Histamine H2 receptor. Put plainly: Binding affinity to human H2R expressed in human HEK293T cells incubated for 60 mins by imaging flow cytometry analysis. Format: cell-based, HEK-293T. The conditions noted are these: for Ka: HEK-293T.
For data set [12], the target named is T1, Histamine H2 receptor. Put plainly: Binding affinity to H2R in human HEK293T cell membrane assessed as drug localization at 100 nM incubated for 20 mins by confocal microscopy analysis. Format: cell-based. As to conditions: HEK-293T. The method, boiled down: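 Live HEK293T-hH2R-qs5 cells exposed to fluorescent ligand at 100 nM, 20 min, room temperature; receptor binding at the cell membrane visualized by confocal laser scanning microscopy (63x/1.40 oil immersion objective).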

The target in data set [13] is T1, Histamine H2 receptor. Put plainly: Binding affinity to H2R in human HEK293T cell membrane assessed as drug localization at 100 nM in presence of famotidine incubated for 20 mins by confocal microscopy analysis. It counts as cell-based. As to conditions: HEK-293T. The method, boiled down: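 HEK293T-hH2R-qs5 cells incubated with fluorescent ligand (100 nM) for 20 min at rt in the presence of famotidine (300-fold excess) to define nonspecific binding; membrane localization imaged by confocal laser scanning microscopy, 63x/1.40 oil objective.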

The target in data set [14] is T1, Histamine H2 receptor. Put plainly: Binding affinity to H2R in human HEK293T cell membrane assessed as drug localization at 250 nM incubated for 60 mins followed by compound washoff by confocal microscopy analysis. It counts as cell-based. As to conditions: HEK-293T. The method, boiled down:
(§1)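 Adherent HEK293T-hH2R-qs5 cells incubated with fluorescent ligand 60 min at rt, then washed; Hoechst 33342 nuclear counterstain; famotidine (300-fold excess) defines nonspecific binding; membrane localization imaged by automated cell imaging.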

The test system of data set [15] is HEK-293T. Put plainly: Cytotoxicity against human HEK293T cells assessed as reduction in cell viability at 1000 nM incubated for 60 mins by H33342 staining based imaging analysis. As to conditions: 1 h, 1 µM.
In data set [16] the target is T1, Histamine H2 receptor. Put plainly: Binding affinity to H2R in human HEK293T cell membrane assessed as drug localization at 75 nM incubated for 60 mins followed by compound washoff by confocal microscopy analysis. The conditions noted are these: HEK-293T. Format: cell-based. The method, boiled down: as §1
Data set [17] relates to HEK-293T. Put plainly: Cytotoxicity against human HEK293T cells assessed as reduction in cell viability at 100 nM incubated for 90 mins by flow cytometry analysis. Format: cell-based. As to conditions: 1.5 h, 0.1 µM.
Data set [18] has as its system HEK-293T. Put plainly: Cytotoxicity against human HEK293T cells assessed as reduction in cell viability at 150 nM incubated for 60 mins by H33342 staining based imaging analysis. As to conditions: 1 h, 0.15 µM.
Data set [19] has as its system HEK-293T. Put plainly: Cytotoxicity against human HEK293T cells assessed as reduction in cell viability at 3000 nM incubated for 90 mins by flow cytometry analysis. Format: cell-based. As to conditions: 1.5 h, 3 µM.
Data set [20] relates to HEK-293T. Put plainly: Cytotoxicity against human HEK293T cells assessed as reduction in cell viability at 3000 nM incubated for 60 mins by H33342 staining based imaging analysis. The conditions noted are these: 1 h, 3 µM.
In data set [21] the target is T1, Histamine H2 receptor. Put plainly: Binding affinity to H2R in human HEK293T cell membrane assessed as drug localization at 500 nM incubated for 60 mins followed by compound washoff by confocal microscopy analysis. It counts as cell-based. The conditions noted are these: HEK-293T. The procedure, abridged:
as §1

Data set [22] concerns the target T1, Histamine H2 receptor. Put plainly: Binding affinity to human H2R expressing Sf9 cells incubated for 60 mins by microbeta scintillation counter method.

Structures are written as SMILES. Activity calls are given as the source filed them. The rule behind the calls is not given here.

T1 sequence (P25021 whole entry): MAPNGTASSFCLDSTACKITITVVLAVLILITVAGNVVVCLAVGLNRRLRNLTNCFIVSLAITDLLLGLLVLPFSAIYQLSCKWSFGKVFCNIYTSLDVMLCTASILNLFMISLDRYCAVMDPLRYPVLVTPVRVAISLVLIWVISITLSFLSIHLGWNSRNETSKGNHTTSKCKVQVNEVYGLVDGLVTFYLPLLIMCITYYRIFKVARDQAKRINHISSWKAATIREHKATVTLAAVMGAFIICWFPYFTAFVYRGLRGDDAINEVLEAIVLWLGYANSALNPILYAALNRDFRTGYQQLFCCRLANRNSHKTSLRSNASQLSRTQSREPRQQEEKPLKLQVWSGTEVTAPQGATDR
Histamine H2 receptor (Rattus norvegicus, UniProt P25102), sequence (P25102 whole entry): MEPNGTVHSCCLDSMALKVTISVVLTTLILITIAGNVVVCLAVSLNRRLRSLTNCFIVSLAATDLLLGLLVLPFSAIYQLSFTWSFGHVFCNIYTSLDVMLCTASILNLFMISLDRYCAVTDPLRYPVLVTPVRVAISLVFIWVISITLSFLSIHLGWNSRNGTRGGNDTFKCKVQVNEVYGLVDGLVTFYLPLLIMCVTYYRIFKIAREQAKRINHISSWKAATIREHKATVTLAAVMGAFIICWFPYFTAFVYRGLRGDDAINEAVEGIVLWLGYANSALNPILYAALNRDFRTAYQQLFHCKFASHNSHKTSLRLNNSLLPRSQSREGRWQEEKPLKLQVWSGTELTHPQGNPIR

A word on the Ki: it is a measure of affinity in units of concentration, obtained from inhibition or displacement. Read a low Ki as tighter binding. The term Kd denotes the constant that tells how readily two partners part at equilibrium. Usually pKb stands for the negative decadic logarithm of the Kb, by convention in mol/L. In the case of `Cc1cc(/C=C/C=C/c2ccc(N(C)C)cc2)cc(C)[n+]1CCCCCCNc1c(NCCCOc2cccc(CN3CCCCC3)c2)c(=O)c1=O.O=C(O)C(F)(F)F.O=C([O-])C(F)(F)F`, the inhibitory constant (Ki) on Histamine H2 receptor [1] is 0.0195 µM. For the same compound, the Kd at Histamine H2 receptor [2] was 0.0145 µM. Moreover, the outcome on Histamine H2 receptor [3] was inactive. Further, in the data set on HEK-293T [4], the Activity entry is recorded as “Non-Toxic”. Also, the pKb at Histamine H2 receptor [5] came to 7.21.
`CC1(C)C(/C=C/C=C/C=C2\N(CCCCCC(=O)NCCCCCNc3c(NCCCOc4cccc(CN5CCCCC5)c4)c(=O)c3=O)c3ccccc3C2(C)C)=[N+](CCCCS(=O)(=O)[O-])c2ccccc21`: at Histamine H2 receptor [6], the pKb was found to be 6.89.
In the case of `C[N+]1=C(/C=C/C=C/C=C2\N(CCCCCC(=O)NCCCCNc3c(NCCCOc4cccc(CN5CCCCC5)c4)c(=O)c3=O)c3ccccc3C2(C)C)C(C)(C)c2ccccc21.O=C(O)C(F)(F)F.O=C([O-])C(F)(F)F`, at Histamine H2 receptor [1], the inhibition constant (Ki) was 0.269 µM. The results for the dissociation constant (Kd) at Histamine H2 receptor [2] and at Histamine H2 receptor [7] were 0.288 µM and 0.12 µM, respectively. The Activity entry in the data set with HEK-293T [8] and in the data set with HEK-293T [9] was “Non-Toxic” in each case.
For the compound `CNc1ccccc1C(=O)NCCN/C(=N\C#N)NCCCOc1cccc(CN2CCCCC2)c1`, at Histamine H2 receptor [10], the Ki is < 0.1 µM.
Turning to `Cc1cc(/C=C/C=C/c2ccc(N(C)C)cc2)cc(C)[n+]1CCCCCCCNc1c(NCCCOc2cccc(CN3CCCCC3)c2)c(=O)c1=O.O=C(O)C(F)(F)F.O=C([O-])C(F)(F)F`, the affinity on Histamine H2 receptor [1], expressed as Ki, was 0.0174 µM. Also, the equilibrium dissociation constant (Kd) is 0.0186 µM at Histamine H2 receptor [2], 0.0891 µM at Histamine H2 receptor [7] and 0.0646 µM on Histamine H2 receptor [11]. This compound also showed a Ka on Histamine H2 receptor [11] of 71700 M⁻¹ s⁻¹. Further, at Histamine H2 receptor [3], the outcome was inactive. For the same compound, the outcome on Histamine H2 receptor [12], on Histamine H2 receptor [13] and on Histamine H2 receptor [14] was Active. Besides, the Activity entry in the data set with HEK-293T [4] and in the data set with HEK-293T [15] was “Non-Toxic” in each case. On Histamine H2 receptor [5], this compound came in with a negative-log Kb (pKb) of 7.85.
As to `C[N+]1=C(/C=C/C=C/C=C2\N(CCCCCC(=O)NCCCCCCNc3c(NCCCOc4cccc(CN5CCCCC5)c4)c(=O)c3=O)c3ccccc3C2(C)C)C(C)(C)c2ccccc21.O=C(O)C(F)(F)F.O=C([O-])C(F)(F)F`, affinity at Histamine H2 receptor [1] was put at a Ki of 0.0214 µM. The figures for the equilibrium dissociation constant (Kd) on Histamine H2 receptor [2] and at Histamine H2 receptor [7] were 0.0129 µM and 0.0151 µM, respectively. The compound also displayed a Ka at Histamine H2 receptor [11] of 15000 to 33300 M⁻¹ s⁻¹. Moreover, on Histamine H2 receptor [3], the result was inactive. In addition, the outcome at Histamine H2 receptor [12], on Histamine H2 receptor [13] and at Histamine H2 receptor [16] was Active. Besides, the Activity entry with HEK-293T [17] and in the data set on HEK-293T [18] was “Non-Toxic” each time. Moreover, on Histamine H2 receptor [5], the pKb was 7.73.
Turning to `CC1(C)C(/C=C/C=C/C=C2\N(CCCCCC(=O)NCCCCNc3c(NCCCOc4cccc(CN5CCCCC5)c4)c(=O)c3=O)c3ccccc3C2(C)C)=[N+](CCCCS(=O)(=O)[O-])c2ccccc21.O=C(O)C(F)(F)F.O=C(O)C(F)(F)F`, the inhibition constant (Ki) on Histamine H2 receptor [1] was 0.324 µM. Further, the Kd was 0.562 µM on Histamine H2 receptor [2] and 0.17 µM at Histamine H2 receptor [7]. The Activity result in the data set on HEK-293T [19] and in the data set on HEK-293T [20] was “Non-Toxic” each time.
Take `CC1(C)C(/C=C/C=C/C=C2\N(CCCCCC(=O)NCCCCCCNc3c(NCCCOc4cccc(CN5CCCCC5)c4)c(=O)c3=O)c3ccccc3C2(C)C)=[N+](CCCCS(=O)(=O)[O-])c2ccccc21.O=C(O)C(F)(F)F.O=C(O)C(F)(F)F`: the Ki on Histamine H2 receptor [1] is 0.0776 µM. Moreover, the dissociation constant Kd at Histamine H2 receptor [2] was 0.0479 µM; on Histamine H2 receptor [7], 0.0162 µM. This compound returned a Ka at Histamine H2 receptor [11] of 15000 to 33300 M⁻¹ s⁻¹. Moreover, the outcome at Histamine H2 receptor [12], on Histamine H2 receptor [13] and on Histamine H2 receptor [16] was Active. Besides, the Activity result in the data set with HEK-293T [4] and in the data set on HEK-293T [9] was “Non-Toxic” throughout. In addition, the pKb at Histamine H2 receptor [5] was 6.49.
At Histamine H2 receptor [1], `CC1(C)C(/C=C/C=C/C=C2\N(CCCCCC(=O)NCCCCCCNc3c(NCCCOc4cccc(CN5CCCCC5)c4)c(=O)c3=O)c3cc(S(=O)(=O)O)ccc3C2(C)C)=[N+](CCCCS(=O)(=O)[O-])c2ccccc21.O=C(O)C(F)(F)F.O=C(O)C(F)(F)F` had a Ki of 1.32 µM. The compound also showed an equilibrium dissociation constant (Kd) at Histamine H2 receptor [7] of 0.447 µM. Moreover, on Histamine H2 receptor [21], the outcome was Active. Besides, in the data set on HEK-293T [20], the Activity result was “Non-Toxic”.
Compound `Cc1cc(/C=C/C=C/c2ccc(N(C)C)cc2)cc(C)[n+]1CCCCNc1c(NCCCOc2cccc(CN3CCCCC3)c2)c(=O)c1=O.O=C(O)C(F)(F)F.O=C([O-])C(F)(F)F` had an inhibition constant (Ki) at Histamine H2 receptor [1] of 0.0178 µM. Besides, the figures for the dissociation constant Kd at Histamine H2 receptor [2], on Histamine H2 receptor [7] and at Histamine H2 receptor [11] were 0.0282 µM, 0.0741 µM and 0.0871 µM, respectively. The Activity entry with HEK-293T [4] and in the data set with HEK-293T [9] was “Non-Toxic” throughout.
As to `[3H]CC([3H])C(=O)NCCCCCCNc1c(NCCCOc2cccc(CN3CCCCC3)c2)c(=O)c1=O` (centres undefined), the dissociation constant (Kd) at Histamine H2 receptor [22] was 0.031 µM.
For `N#CN=C(NCCCCCCCCNc1ccc([N+](=O)[O-])c2n[o+][n-]c12)NCCCOc1cccc(CN2CCCCC2)c1`, the Ki at Histamine H2 receptor [10] was < 0.1 µM.
As for `CC1(C)C(/C=C/C=C/C=C2\N(CCCCCC(=O)NCCCCNc3c(NCCCOc4cccc(CN5CCCCC5)c4)c(=O)c3=O)c3cc(S(=O)(=O)O)ccc3C2(C)C)=[N+](CCCCS(=O)(=O)[O-])c2ccccc21`, the Ki on Histamine H2 receptor [1] is 2.04 µM. The result at Histamine H2 receptor [3] was inactive.

These data come from ChEMBL document CHEMBL4619810, “Fluorescent H2 Receptor Squaramide-Type Antagonists: Synthesis, Characterization, and Applications” (ACS Med Chem Lett, 2020).
